# Measured values from ChEMBL document CHEMBL1123899, “Nucleic acid related compounds. 51. Synthesis and biological properties of sugar-modified analogues of the nucleoside antibiotics tubercidin, toyocamycin, sangivamycin, and formycin” (1987).
# How the values were obtained:
# [1] = tested on: Poliovirus 1; assay: Minimum inhibitory concentration required to reduce Polio virus type 1 induced cytopathogenicity by 50%; format: functional; conditions: Enterovirus C
# [2] = tested on: L1210; assay: Minimum inhibitory concentration required to reduce incorporation of [4,5-3H]leucine into TCA-insoluble material from murine leukemia L1210 cells; format: functional; conditions: Mus musculus
# How it was run: (§1)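 Murine L1210 leukemia cells were exposed to compound and incorporation of [4,5-3H]leucine (protein) or [5-3H]Urd (RNA) into TCA-insoluble material was measured. MIC50 is the concentration reducing incorporation by 50%. Values are averages of at least three separate experiments.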
# [3] = tested on: Human respirovirus 3; assay: Minimum inhibitory concentration required to reduce parainfluenza type 3 induced cytopathogenicity by 50%; format: functional
# [4] = tested on: Human alphaherpesvirus 2; assay: Minimum inhibitory concentration required to reduce Herpes simplex virus type 2 (HSV-2 strain G) induced cytopathogenicity by 50%; format: functional
# [5] = tested on: Mammalian orthoreovirus 1; assay: Minimum inhibitory concentration required to reduce reo virus type 1 induced cytopathogenicity by 50%; format: functional
# [6] = tested on: Sindbis virus; assay: Minimum inhibitory concentration required to reduce sindbis virus induced cytopathogenicity by 50%; format: functional
# [7] = species: Oryctolagus cuniculus; assay: Minimum cytotoxic concentration required to cause a microscopically detectable alteration of normal cell morphology in primary rabbit kidney cells; format: functional
# How it was run: (§2)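 Cytotoxicity read microscopically as the minimum concentration producing a detectable alteration of normal cell morphology, in PRK, HeLa or Vero cell cultures. Average of two to three separate experiments.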
# [8] = tested on: HeLa; assay: Minimum cytotoxic concentration required to cause a microscopically detectable alteration of normal cell morphology in Hela cells; format: functional, Homo sapiens; how it was run: as §2
# [9] = tested on: Vesicular stomatitis virus; assay: Minimum inhibitory concentration required to reduce Vesicular stomatitis virus (VSV) induced cytopathogenicity by 50%; format: functional
# [10] = tested on: Vesicular stomatitis virus; assay: Minimum inhibitory concentration required to reduce vesicular stomatitis virus (VSV) induced cytopathogenicity by 50%; format: functional
# [11] = tested on: L1210; assay: Inhibition of murine leukemia L1210 cell growth; format: functional; conditions: Mus musculus
# How it was run: (§3)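 Murine L1210 leukemia cells; MIC50 is the concentration reducing cell growth, or incorporation of [methyl-3H]dThd into TCA-insoluble material (DNA synthesis), by 50%. Average of at least three separate experiments.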
# [12] = tested on: Measles morbillivirus; assay: Minimum inhibitory concentration required to reduce measles virus induced cytopathogenicity by 50%; format: functional
# [13] = tested on: Vero; assay: Minimum cytotoxic concentration required to cause a microscopically detectable alteration of normal cell morphology in Vero cells; format: functional, Chlorocebus sabaeus; how it was run: as §2
# [14] = tested on: Human alphaherpesvirus 1; assay: Minimum inhibitory concentration required to reduce Herpes simplex virus type 1 (HSV-1, strain KOS) induced cytopathogenicity by 50%; format: functional
# [15] = tested on: Coxsackievirus B4; assay: Minimum inhibitory concentration required to reduce Coxsackie virus type B-4-induced cytopathogenicity by 50%; format: functional
# [16] = tested on: L1210; assay: Minimum inhibitory concentration required to reduce incorporation of [5-3H]-Urd into TCA-insoluble material from murine leukemia L1210 cells; format: functional; conditions: Mus musculus; how it was run: as §1
# [17] = tested on: L1210; assay: Minimum inhibitory concentration required to reduce incorporation of [methyl-3H]dThd into TCA-insoluble material from murine leukemia L1210 cells; format: functional; conditions: Mus musculus; how it was run: as §3
Compound,MIC50 [1],MIC50 [2],MIC50 [3],MIC50 [4],MIC50 [5],MIC50 [6],MTC [7],MTC [8],MIC50 [9],MIC50 [10],MIC50 [11],MIC50 [12],MTC [13],MIC50 [14],"MIC50 ([15]; Enterovirus B, read-out: MIC50)",MIC50 [16],MIC50 [17],MIC50 [15]
N#Cc1cn([C@@H]2O[C@H](CO)[C@@H](O)[C@@H]2O)c2ncnc(N)c12,> 10 µg/mL,4.8 µg/mL,> 10 µg/mL,2 µg/mL,> 10 µg/mL,> 10 µg/mL,10 µg/mL,10 µg/mL,> 10 µg/mL,> 10 µg/mL,2 µg/mL,> 10 µg/mL,10 µg/mL,7 µg/mL,> 10 µg/mL,10.3 µg/mL,14 µg/mL,–
N#Cc1cn([C@H]2C[C@H](O)[C@@H](CO)O2)c2ncnc(N)c12,> 4 µg/mL,0.265 µg/mL,> 1 µg/mL,0.3 µg/mL,> 1 µg/mL,> 1 µg/mL,4 µg/mL,4 µg/mL,0.08 µg/mL,0.5 µg/mL,0.109 µg/mL,0.5 µg/mL,1 µg/mL,> 1 µg/mL,–,0.34 µg/mL,10 µg/mL,–
NC(=O)c1ncn([C@@H]2O[C@H](CO)[C@@H](O)[C@H]2O)n1 [RIBAVIRIN],20 µg/mL,–,50 µg/mL,> 400 µg/mL,75 µg/mL,65 µg/mL,>400 µg/mL,>400 µg/mL,4 µg/mL,300 µg/mL,–,30 µg/mL,>400 µg/mL,> 400 µg/mL,40 µg/mL,–,–,70 µg/mL
Nc1ncnc2c1ccn2C1OC(CO)CC1O (configuration not stated),2 µg/mL,2.08 µg/mL,20 µg/mL,> 10 µg/mL,10 µg/mL,> 100 µg/mL,10 µg/mL,40 µg/mL,20 µg/mL,> 10 µg/mL,0.38 µg/mL,> 100 µg/mL,100 µg/mL,> 10 µg/mL,–,3.2 µg/mL,90 µg/mL,–
N#Cc1cn(C2OC(CO)CC2O)c2ncnc(N)c12 (configuration not stated),> 1 µg/mL,0.113 µg/mL,0.4 µg/mL,> 0.4 µg/mL,0.7 µg/mL,0.7 µg/mL,1 µg/mL,1 µg/mL,> 1 µg/mL,> 1 µg/mL,0.02 µg/mL,> 1 µg/mL,1 µg/mL,> 0.4 µg/mL,0.7 µg/mL,0.16 µg/mL,93 µg/mL,>1 µg/mL
NC(=O)c1cn([C@@H]2O[C@H](CO)[C@@H](O)[C@H]2O)c2ncnc(N)c12 [SANGIVAMYCIN],0.07 µg/mL,0.014 µg/mL,0.02 µg/mL,0.07 µg/mL,> 0.4 µg/mL,> 0.4 µg/mL,1 µg/mL,0.4 µg/mL,0.04 µg/mL,0.02 µg/mL,0.019 µg/mL,–,0.4 µg/mL,0.07 µg/mL,–,–,> 100 µg/mL,–
Nc1ncnc2c1ccn2[C@@H]1O[C@H](CO)[C@@H](O)[C@H]1O [TUBERCIDIN],0.02 µg/mL,0.173 µg/mL,0.07 µg/mL,0.1 µg/mL,0.04 µg/mL,0.2 µg/mL,0.4 µg/mL,0.4 µg/mL,0.01 µg/mL,0.02 µg/mL,0.04 µg/mL,0.3 µg/mL,0.4 µg/mL,0.1 µg/mL,0.07 µg/mL,0.29 µg/mL,5.4 µg/mL,0.07 µg/mL
NC(=O)c1cn([C@H]2C[C@H](O)[C@@H](CO)O2)c2ncnc(N)c12,> 10 µg/mL,–,> 10 µg/mL,1 µg/mL,> 10 µg/mL,> 10 µg/mL,10 µg/mL,10 µg/mL,1 µg/mL,2 µg/mL,1.21 µg/mL,> 10 µg/mL,10 µg/mL,2 µg/mL,–,–,16 µg/mL,–
